Results on two molecules are retold here after ChEMBL document CHEMBL3860029, “Maximiscin Induces DNA Damage, Activates DNA Damage Response Pathways, and Has Selective Cytotoxic Activity against a Subtype of Triple-Negative Breast Cancer” (J Nat Prod, 2016).

Data set [1] is described as follows: Cytotoxicity against human MDA-MB-468 cells after 48 hrs by SRB assay. It is filed as functional. Particulars: MDA-MB-468, 48 h, read-out: LC50 (the source's name). In outline:
(§1)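 Cells grown in RPMI-1640 with 50 µg/mL gentamicin and 10% FBS at 37°C, 5% CO2, and passaged under 3 months after revival. Sulforhodamine B assay after 48 h of compound exposure, with cell density measured at time of treatment (T0). LC50 (50% cell death vs T0) interpolated by nonlinear regression. At least 3 independent experiments, each concentration in triplicate.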
For orientation: Sulforhodamine B stains cellular protein and so reports cell mass.

A short description of data set [2]: Cytotoxicity against human HCC70 cells after 48 hrs by SRB assay. Particulars: HCC70, 48 h, read-out: LC50 (the source's name). In kind it is functional. In a few lines:
as §1

A short description of data set [3]: Cytotoxicity against human BT549 cells after 48 hrs by SRB assay. It is filed as functional. Particulars: BT-549, 48 h, read-out: LC50 (the source's name). In a few lines:
as §1

The nature of data set [4]: Cytotoxicity against human MDA-MB-231 cells after 48 hrs by SRB assay. In kind it is functional. Particulars: MDA-MB-231, 48 h, read-out: LC50 (the source's name). In outline: (§2)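 Cells grown in IMEM with 25 µg/mL gentamicin and 10% FBS at 37°C, 5% CO2, and passaged under 3 months after revival. Sulforhodamine B assay after 48 h of compound exposure, with cell density measured at time of treatment (T0). LC50 (50% cell death vs T0) interpolated by nonlinear regression. At least 3 independent experiments, each concentration in triplicate.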

Data set [5] is described as follows: Cytotoxicity against human MDA-MB-453 cells after 48 hrs by SRB assay. In kind it is functional. Particulars: MDA-MB-453, 48 h, read-out: LC50 (the source's name). In outline: as §2
Data set [6] is described as follows: Cell cycle arrest in human MDA-MB-468 cells assessed as accumulation at G0/G1 phase at 1 to 10 uM after 18 hrs by propidium iodide staining based FACS analysis. In kind it is functional. In outline:
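MDA-MB-468 cells (RPMI-1640, 10% FBS, gentamicin) exposed to vehicle (DMSO) or compound for 18 h. Cells harvested and stained with Krishan's reagent (PI). DNA content read on a Muse Cell Analyzer to give phase distribution. n = 3; two-way ANOVA with Dunnett's post-hoc test.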
On the technique in general: Flow cytometry measures light scatter and fluorescence of single cells or particles in a stream.

The target of data set [7] is Cellular tumor antigen p53 (Homo sapiens) (UniProt P04637). Description: Induction of p53 phosphorylation at serine15 in whole cell human MDA-MB-468 cell lysates at 1 uM by antibody microarray assay. Particulars: TDE = time-dependent effect. It is filed as cell-based. In a few lines: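 MDA-MB-468 whole-cell lysates, prepared as for immunoblotting after early post-treatment time points, applied to a PathScan intracellular signaling antibody array with fluorescent readout. Near-infrared signals imaged and quantified.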
Chain of Cellular tumor antigen p53 (Homo sapiens) (P04637 whole entry, looked up): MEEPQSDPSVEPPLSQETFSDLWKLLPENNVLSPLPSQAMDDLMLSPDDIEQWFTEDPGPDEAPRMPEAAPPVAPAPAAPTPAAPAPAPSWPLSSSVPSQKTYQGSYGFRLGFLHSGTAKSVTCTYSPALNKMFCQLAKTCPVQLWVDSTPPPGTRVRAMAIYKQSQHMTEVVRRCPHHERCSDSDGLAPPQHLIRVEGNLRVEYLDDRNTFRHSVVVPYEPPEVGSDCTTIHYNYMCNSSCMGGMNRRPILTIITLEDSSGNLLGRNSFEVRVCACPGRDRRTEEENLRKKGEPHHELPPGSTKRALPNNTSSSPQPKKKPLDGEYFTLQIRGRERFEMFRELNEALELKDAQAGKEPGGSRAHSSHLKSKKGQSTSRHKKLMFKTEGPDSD

The target is the same in data set [8]. Description: Induction of p53 phosphorylation at serine15 in human MDA-MB-468 cells after 2 hrs at 1 uM by immunoblot analysis. In kind it is cell-based. In outline: (§3)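 Whole-cell lysates of MDA-MB-468 cells taken after vehicle or compound treatment for the stated times. Lysis buffer held protease inhibitors, PMSF and Na3VO4. Equal protein run on SDS-PAGE, blotted to PVDF and probed for phospho-S345-Chk1, phospho-T68-Chk2 and phospho-S15-p53 alongside total proteins and β-actin. Read by near-infrared fluorescent secondaries.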
(In general: In western blotting, separated proteins are transferred to a membrane and probed.)

Data set [9] concerns the target Serine/threonine-protein kinase Chk2 (Homo sapiens) (UniProt O96017). Description: Induction of CHK2 phosphorylation at T68-residue in human MDA-MB-468 cells at 1 uM after 2 hrs by immunoblot analysis. It is filed as cell-based. In outline: as §3
Data set [10] addresses T1, Serine/threonine-protein kinase Chk1 (Homo sapiens) (UniProt O14757).
T1 sequence (whole entry): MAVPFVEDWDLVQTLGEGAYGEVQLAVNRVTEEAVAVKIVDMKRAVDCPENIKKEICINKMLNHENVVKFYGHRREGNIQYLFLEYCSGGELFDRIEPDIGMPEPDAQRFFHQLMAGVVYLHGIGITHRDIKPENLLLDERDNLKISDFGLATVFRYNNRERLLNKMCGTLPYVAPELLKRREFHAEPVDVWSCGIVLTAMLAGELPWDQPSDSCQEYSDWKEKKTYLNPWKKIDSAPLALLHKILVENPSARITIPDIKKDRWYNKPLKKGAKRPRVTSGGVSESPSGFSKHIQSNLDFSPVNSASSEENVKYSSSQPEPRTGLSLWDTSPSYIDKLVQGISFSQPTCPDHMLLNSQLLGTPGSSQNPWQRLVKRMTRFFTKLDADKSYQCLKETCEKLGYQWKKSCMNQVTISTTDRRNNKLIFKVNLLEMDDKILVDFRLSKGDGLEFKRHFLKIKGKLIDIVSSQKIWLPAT
Description: Induction of CHK1 phosphorylation at S345-residue in human MDA-MB-468 cells at 1 uM after 4 hrs by immunoblot analysis. It is filed as cell-based. In a few lines: as §3

Data set [11] deals with MDA-MB-468. Description: Induction of DNA double stranded break in human MDA-MB-468 cells assessed as increase in gamma-H2A.X foci at 1 to 10 uM after 18 hrs by nucblue staining based immunofluorescent microscopic analysis. It is filed as functional, cell-based. In a few lines:
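MDA-MB-468 cells on glass coverslips, adhered overnight, then exposed 18 h. Paraformaldehyde fixation, blocking in 10% bovine calf serum/DPBS 20 min at room temperature, then anti-γ-H2A.X in 1% BSA/0.3% Triton X-100. Detection with Alexa Fluor 594 secondary and NucBlue nuclear counterstain at 60× objective. Two independent experiments, each concentration in duplicate.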

The subject of data set [12] is MDA-MB-468. Description: Antitumor activity against human MDA-MB-468 cells xenografted in athymic nude mouse assessed as tumor growth inhibition at 5 mg/kg, ip administered daily for 21 days measured on day 21 post dose relative to control. In kind it is functional, organism-based. In outline:
(§4)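 Female athymic nude mice implanted s.c. bilaterally in each flank with 2 × 10^6 MDA-MB-468 cells in DPBS plus Matrigel. Dosing began at tumor volume of at least 150 mm3, with 7 or 8 tumors/group. Dose was 5 mg/kg i.p. daily for 21 days in 2.5% DMSO/2.5% Kolliphor EL in DPBS; controls untreated. Mice weighed and examined daily; calipers twice weekly; volume = length × width × height.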

The test system of a further data set is Mus musculus. Description: Toxicity in athymic nude mouse xenografted with human MDA-MB-468 cells assessed as weight loss at 5 mg/kg, ip administered daily for 21 days […] relative to control. It is filed as organism-based. Particulars: in vivo, 504 h. In a few lines: as §4
The subject of another data set is HCC70. Description: Selectivity ratio of LC50 for human HCC70 cells to LC50 for human MDA-MB-468 cells. It is filed as functional. In a few lines:
(§5)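 Both LC50s come from 48 h sulforhodamine B assays, with T0 density measured at treatment. LC50 is 50% cell death vs T0, interpolated by nonlinear regression. At least 3 independent experiments, concentrations in triplicate. MDA-MB-468, HCC70 and BT-549 were grown in RPMI-1640. MDA-MB-231 and MDA-MB-453 were grown in IMEM.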

Another data set has as its system BT-549. Description: Selectivity ratio of LC50 for human BT549 cells to LC50 for human MDA-MB-468 cells. In kind it is functional. In outline: as §5
Data set [13] in a line: Selectivity ratio of LC50 for human MDA-MB-231 cells to LC50 for human MDA-MB-468 cells. In kind it is functional. In outline:
as §5

Data set [14] in a line: Selectivity ratio of LC50 for human MDA-MB-453 cells to LC50 for human MDA-MB-468 cells. It is filed as functional. In a few lines:
as §5

The source made the active and inactive calls. No cut-off for these calls is given here.

Chain of Serine/threonine-protein kinase Chk2 (Homo sapiens) (O96017 whole entry): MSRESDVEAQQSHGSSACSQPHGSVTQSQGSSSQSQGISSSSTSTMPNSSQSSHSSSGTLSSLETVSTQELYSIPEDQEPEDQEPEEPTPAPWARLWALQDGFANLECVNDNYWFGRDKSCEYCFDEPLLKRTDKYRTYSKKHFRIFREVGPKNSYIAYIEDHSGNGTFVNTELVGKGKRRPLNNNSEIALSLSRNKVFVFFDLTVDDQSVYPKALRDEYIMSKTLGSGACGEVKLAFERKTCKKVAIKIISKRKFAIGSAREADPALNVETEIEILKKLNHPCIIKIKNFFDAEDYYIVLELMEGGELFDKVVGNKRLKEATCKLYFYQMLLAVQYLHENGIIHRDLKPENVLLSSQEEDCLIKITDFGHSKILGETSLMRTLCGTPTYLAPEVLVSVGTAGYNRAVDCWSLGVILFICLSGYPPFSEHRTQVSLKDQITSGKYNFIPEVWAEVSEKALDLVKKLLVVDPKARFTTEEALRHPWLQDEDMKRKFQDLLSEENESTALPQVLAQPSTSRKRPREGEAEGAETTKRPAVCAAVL

For `C=C[C@@H]1C[C@H](C)C[C@H](C)[C@H]1c1c(O)ccn(O[C@@H]2C(C(=O)OC)=C[C@@H](O)[C@@H](O)[C@H]2O)c1=O`, the CC50 stood at 600 nM in [1]; 39 µM in [2]; 15 µM in data set [3]; 60 µM in [4]; 15 µM in data set [5]. Further, the outcome in data set [6], in data set [8], in [9] and in data set [10] was Active. Further, the Activity entry in data set [7] is “Tde”; in the data set with MDA-MB-468 [11] it was “Dose-dependent effect”; in the data set with Mus musculus, 12%. The TGI entry in the data set with MDA-MB-468 [12] was “Active”. Further, the RatioLC50 (in the data set on HCC70; with BT-549; in [13]; in data set [14]) was 25 - 100 in each case.
`CC(=O)O[C@H]1C(=O)[C@@]2(C)[C@H]([C@H](OC(=O)c3ccccc3)[C@]3(O)C[C@H](OC(=O)[C@H](O)[C@@H](NC(=O)c4ccccc4)c4ccccc4)C(C)=C1C3(C)C)[C@]1(OC(C)=O)CO[C@@H]1C[C@@H]2O` [PACLITAXEL]: the CC50 was 9.8 nM in data set [1]; > 0.0312 µM in data set [2]; 0.018 µM in data set [3]; > 0.0625 µM in data set [4]; 0.0082 µM in data set [5].
